Drawing on ChEMBL document CHEMBL3797186, “Single Residue Substitutions That Confer Voltage-Gated Sodium Ion Channel Subtype Selectivity in the NaV1.7 Inhibitory Peptide GpTx-1” (J Med Chem, 2016), this text covers IC50 for 6 molecules.

Each structure is given as a SMILES string. Positions of bridges follow the written chain, without caps; N, C: chain ends. Residues, ends and D or L forms follow the SMILES beside them.

Test [1] addresses Sodium channel protein type 9 subunit alpha (Homo sapiens, UniProt Q15858). Nature of the test: Inhibition of human Nav1.7 expressed in HEK293 cells assessed as inward peak current by ion-works quattro patch clamp electrophysiology method. The class given is cell-based.
Test [2] addresses Sodium channel protein type 5 subunit alpha (Homo sapiens, UniProt Q14524). Kind of test: Inhibition of human Nav1.5 expressed in HEK293 cells assessed as inward peak current by ion-works quattro patch clamp electrophysiology method. It counts as cell-based. Put shortly: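 Stable HEK293 line expressing human NaV1.5, recorded by population patch clamp on the IonWorks Quattro.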

Sodium channel protein type 5 subunit alpha, sequence (Q14524 whole entry): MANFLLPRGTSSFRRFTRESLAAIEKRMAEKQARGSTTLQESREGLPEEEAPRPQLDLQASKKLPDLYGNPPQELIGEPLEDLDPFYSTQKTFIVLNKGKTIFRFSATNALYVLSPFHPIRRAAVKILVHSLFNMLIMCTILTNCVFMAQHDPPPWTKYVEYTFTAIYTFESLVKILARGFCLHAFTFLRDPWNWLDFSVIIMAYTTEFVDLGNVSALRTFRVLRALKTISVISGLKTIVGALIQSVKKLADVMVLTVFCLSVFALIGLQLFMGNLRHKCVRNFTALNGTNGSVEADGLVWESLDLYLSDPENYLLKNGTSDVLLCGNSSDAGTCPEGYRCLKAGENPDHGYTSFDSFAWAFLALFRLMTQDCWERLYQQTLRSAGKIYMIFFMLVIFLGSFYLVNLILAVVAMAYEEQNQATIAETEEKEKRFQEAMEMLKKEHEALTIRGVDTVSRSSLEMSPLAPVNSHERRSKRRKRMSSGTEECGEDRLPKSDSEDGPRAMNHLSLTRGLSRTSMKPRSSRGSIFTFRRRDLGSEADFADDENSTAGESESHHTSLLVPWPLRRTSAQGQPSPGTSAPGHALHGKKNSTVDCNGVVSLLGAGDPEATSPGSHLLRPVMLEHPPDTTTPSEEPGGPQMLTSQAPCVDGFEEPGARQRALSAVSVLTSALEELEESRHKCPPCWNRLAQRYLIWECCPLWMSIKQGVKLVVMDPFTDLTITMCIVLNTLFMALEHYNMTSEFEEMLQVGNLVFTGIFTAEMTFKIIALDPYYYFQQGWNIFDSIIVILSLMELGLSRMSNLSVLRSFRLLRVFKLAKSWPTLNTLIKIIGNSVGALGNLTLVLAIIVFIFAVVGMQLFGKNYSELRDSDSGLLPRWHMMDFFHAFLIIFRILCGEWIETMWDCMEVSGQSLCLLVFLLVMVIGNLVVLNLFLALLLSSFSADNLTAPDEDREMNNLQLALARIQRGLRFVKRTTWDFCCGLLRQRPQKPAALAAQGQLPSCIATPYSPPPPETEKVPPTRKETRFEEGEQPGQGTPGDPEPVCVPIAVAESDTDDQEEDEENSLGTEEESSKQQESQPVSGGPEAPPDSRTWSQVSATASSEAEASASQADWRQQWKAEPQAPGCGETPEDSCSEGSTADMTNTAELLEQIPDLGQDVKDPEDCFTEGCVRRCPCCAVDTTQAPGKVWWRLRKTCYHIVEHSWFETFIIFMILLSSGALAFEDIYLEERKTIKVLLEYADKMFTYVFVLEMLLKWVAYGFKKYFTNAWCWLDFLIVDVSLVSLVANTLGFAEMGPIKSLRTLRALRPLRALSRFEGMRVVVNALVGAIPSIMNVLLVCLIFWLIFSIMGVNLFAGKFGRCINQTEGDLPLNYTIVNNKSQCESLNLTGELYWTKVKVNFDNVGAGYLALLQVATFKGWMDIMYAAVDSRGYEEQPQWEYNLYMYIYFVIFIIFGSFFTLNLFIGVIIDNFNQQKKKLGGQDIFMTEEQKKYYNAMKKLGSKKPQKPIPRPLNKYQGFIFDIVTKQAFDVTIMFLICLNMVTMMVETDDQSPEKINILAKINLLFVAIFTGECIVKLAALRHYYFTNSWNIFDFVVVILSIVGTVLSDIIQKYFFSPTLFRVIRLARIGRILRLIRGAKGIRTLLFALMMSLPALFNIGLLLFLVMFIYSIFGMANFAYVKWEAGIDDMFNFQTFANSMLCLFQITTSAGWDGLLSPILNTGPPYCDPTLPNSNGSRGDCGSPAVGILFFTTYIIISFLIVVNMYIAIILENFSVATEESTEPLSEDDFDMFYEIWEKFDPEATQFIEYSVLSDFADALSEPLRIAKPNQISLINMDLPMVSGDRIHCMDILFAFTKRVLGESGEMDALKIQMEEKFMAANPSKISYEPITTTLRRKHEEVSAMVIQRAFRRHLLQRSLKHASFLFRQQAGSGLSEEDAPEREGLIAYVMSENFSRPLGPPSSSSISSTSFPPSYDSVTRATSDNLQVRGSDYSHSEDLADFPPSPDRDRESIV
Sodium channel protein type 9 subunit alpha, sequence (Q15858 whole entry): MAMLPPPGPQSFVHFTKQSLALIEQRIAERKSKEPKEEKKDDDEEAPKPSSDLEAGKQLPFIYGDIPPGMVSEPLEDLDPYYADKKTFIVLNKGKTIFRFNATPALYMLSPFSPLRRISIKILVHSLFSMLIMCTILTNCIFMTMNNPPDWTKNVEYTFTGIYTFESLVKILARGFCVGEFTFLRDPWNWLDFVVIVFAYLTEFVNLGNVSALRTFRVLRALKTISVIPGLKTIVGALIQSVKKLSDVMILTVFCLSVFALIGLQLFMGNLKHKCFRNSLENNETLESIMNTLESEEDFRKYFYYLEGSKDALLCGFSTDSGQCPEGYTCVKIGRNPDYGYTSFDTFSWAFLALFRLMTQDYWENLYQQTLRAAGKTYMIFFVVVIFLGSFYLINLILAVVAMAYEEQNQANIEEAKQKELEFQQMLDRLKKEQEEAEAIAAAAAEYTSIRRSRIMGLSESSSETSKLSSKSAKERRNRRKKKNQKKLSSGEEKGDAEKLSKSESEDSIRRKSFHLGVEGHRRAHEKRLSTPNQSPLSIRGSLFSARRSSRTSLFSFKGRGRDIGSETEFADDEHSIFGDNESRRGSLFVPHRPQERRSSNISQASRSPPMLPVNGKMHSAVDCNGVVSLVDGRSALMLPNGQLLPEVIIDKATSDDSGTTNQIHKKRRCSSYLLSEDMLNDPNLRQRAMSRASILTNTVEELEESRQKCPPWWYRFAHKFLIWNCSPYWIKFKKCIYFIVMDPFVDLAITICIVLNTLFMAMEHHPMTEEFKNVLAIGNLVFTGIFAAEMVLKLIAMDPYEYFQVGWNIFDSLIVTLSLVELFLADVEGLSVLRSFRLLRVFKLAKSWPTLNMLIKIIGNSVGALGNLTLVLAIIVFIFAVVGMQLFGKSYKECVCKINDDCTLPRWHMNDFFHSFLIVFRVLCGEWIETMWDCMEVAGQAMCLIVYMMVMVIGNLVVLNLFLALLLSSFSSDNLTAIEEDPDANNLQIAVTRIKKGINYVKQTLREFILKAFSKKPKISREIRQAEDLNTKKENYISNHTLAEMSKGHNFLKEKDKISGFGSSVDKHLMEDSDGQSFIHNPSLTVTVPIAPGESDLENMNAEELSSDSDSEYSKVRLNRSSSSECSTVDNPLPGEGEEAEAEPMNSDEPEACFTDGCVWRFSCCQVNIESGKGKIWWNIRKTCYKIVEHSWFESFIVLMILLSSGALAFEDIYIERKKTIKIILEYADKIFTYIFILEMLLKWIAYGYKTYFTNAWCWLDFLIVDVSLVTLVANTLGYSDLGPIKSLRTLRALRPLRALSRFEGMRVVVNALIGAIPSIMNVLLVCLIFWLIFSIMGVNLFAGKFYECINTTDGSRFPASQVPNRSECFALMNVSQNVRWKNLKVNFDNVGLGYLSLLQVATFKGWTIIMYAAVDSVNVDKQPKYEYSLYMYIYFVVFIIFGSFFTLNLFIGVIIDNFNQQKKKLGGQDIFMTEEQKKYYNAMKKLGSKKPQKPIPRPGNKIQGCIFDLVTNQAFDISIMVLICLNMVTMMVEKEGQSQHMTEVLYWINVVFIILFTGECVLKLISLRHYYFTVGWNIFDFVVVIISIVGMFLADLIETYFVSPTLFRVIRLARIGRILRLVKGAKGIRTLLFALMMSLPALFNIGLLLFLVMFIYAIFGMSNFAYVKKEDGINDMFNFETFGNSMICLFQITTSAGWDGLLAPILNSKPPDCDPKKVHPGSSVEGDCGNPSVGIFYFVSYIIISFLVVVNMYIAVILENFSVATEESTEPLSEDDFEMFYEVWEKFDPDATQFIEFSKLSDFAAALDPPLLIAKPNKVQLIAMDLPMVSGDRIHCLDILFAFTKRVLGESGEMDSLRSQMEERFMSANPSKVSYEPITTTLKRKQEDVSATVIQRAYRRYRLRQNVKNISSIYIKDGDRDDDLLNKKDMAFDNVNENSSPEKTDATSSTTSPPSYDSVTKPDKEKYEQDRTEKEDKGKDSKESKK

On to `CC[C@H](C)[C@@H]1NC(=O)[C@@H]2CSSC[C@@H]3NC(=O)[C@H](C(C)C)NC(=O)[C@H](Cc4c[nH]c5ccccc45)NC(=O)[C@H](CC(N)=O)NC(=O)[C@@H]4CCCN4C(=O)[C@H](CCCNC(=N)N)NC(=O)[C@H](CSSC[C@H](NC(=O)[C@@H](N)CC(=O)O)C(=O)N[C@@H](CC(C)C)C(=O)NCC(=O)N[C@@H](Cc4ccccc4)C(=O)N[C@@H](CCSC)C(=O)N[C@@H](CCCNC(=N)N)C(=O)N[C@@H](CCCCN)C(=O)N2)NC(=O)[C@H](CSSC[C@@H](C(=O)N[C@@H](CCCCN)C(=O)N[C@@H](Cc2ccc(O)cc2)C(=O)N[C@H](C(=O)N[C@@H](Cc2ccccc2)C(N)=O)C(C)C)NC(=O)[C@H](Cc2c[nH]c4ccccc24)NC(=O)[C@H](CCCCN)NC(=O)[C@H](Cc2cnc[nH]2)NC(=O)[C@H]([C@@H](C)O)NC(=O)[C@H](CCCNC(=N)N)NC(=O)[C@H](CO)NC3=O)NC(=O)[C@H](CCCCN)NC(=O)[C@H](CC(=O)O)NC(=O)[C@H](CC(N)=O)NC(=O)[C@H](CC(=O)O)NC(=O)[C@@H]2CCCN2C1=O` (H-DCLGFMRKCIPDNDKCCRPNWVCSRTHKWCKYVF-NH2; disulfide 2-17, 9-23, 16-30), for which the results for the IC50 in test [1] and in test [2] were 110 nM and above 5 µM, respectively.
For `CC[C@H](C)[C@@H]1NC(=O)[C@@H]2CSSC[C@@H]3NC(=O)[C@H](C(C)C)NC(=O)[C@H](CC(C)C)NC(=O)[C@H](CC(N)=O)NC(=O)[C@@H]4CCCN4C(=O)[C@H](CCCNC(=N)N)NC(=O)[C@H](CSSC[C@H](NC(=O)[C@@H](N)CC(=O)O)C(=O)N[C@@H](CC(C)C)C(=O)NCC(=O)N[C@@H](Cc4ccccc4)C(=O)N[C@@H](CCSC)C(=O)N[C@@H](CCCNC(=N)N)C(=O)N[C@@H](CCCCN)C(=O)N2)NC(=O)[C@H](CSSC[C@@H](C(=O)N[C@@H](CCCCN)C(=O)N[C@@H](Cc2ccc(O)cc2)C(=O)N[C@H](C(=O)N[C@@H](Cc2ccccc2)C(N)=O)C(C)C)NC(=O)[C@H](Cc2c[nH]c4ccccc24)NC(=O)[C@H](CCCNC(=N)N)NC(=O)[C@H](Cc2cnc[nH]2)NC(=O)[C@H]([C@@H](C)O)NC(=O)[C@H](CCCNC(=N)N)NC(=O)[C@H](CO)NC3=O)NC(=O)[C@H](CCCCN)NC(=O)[C@H](CC(=O)O)NC(=O)[C@H](CC(N)=O)NC(=O)[C@H](CC(=O)O)NC(=O)[C@@H]2CCCN2C1=O` the same measures were 90 nM and above 5 µM.
Take `CC[C@H](C)[C@@H]1NC(=O)[C@@H]2CSSC[C@@H]3NC(=O)[C@H](CCCCN)NC(=O)[C@H](CC(C)C)NC(=O)[C@H](CC(N)=O)NC(=O)[C@@H]4CCCN4C(=O)[C@H](CCCNC(=N)N)NC(=O)[C@H](CSSC[C@H](NC(=O)[C@@H](N)CC(=O)O)C(=O)N[C@@H](CC(C)C)C(=O)NCC(=O)N[C@@H](Cc4ccccc4)C(=O)N[C@@H](CCSC)C(=O)N[C@@H](CCCNC(=N)N)C(=O)N[C@@H](CCCCN)C(=O)N2)NC(=O)[C@H](CSSC[C@@H](C(=O)N[C@@H](CCCCN)C(=O)N[C@@H](Cc2ccc(O)cc2)C(=O)N[C@H](C(=O)N[C@@H](Cc2ccccc2)C(N)=O)C(C)C)NC(=O)[C@H](Cc2c[nH]c4ccccc24)NC(=O)[C@H](CCCCN)NC(=O)[C@H](Cc2cnc[nH]2)NC(=O)[C@H]([C@@H](C)O)NC(=O)[C@H](CCCNC(=N)N)NC(=O)[C@H](CO)NC3=O)NC(=O)[C@H](CCCCN)NC(=O)[C@H](CC(=O)O)NC(=O)[C@H](CC(N)=O)NC(=O)[C@H](CC(=O)O)NC(=O)[C@@H]2CCCN2C1=O` (H-DCLGFMRKCIPDNDKCCRPNLKCSRTHKWCKYVF-NH2; disulfide 2-17, 9-23, 16-30): the 50% inhibitory concentration (IC50) in test [1] is 200 nM; in test [2] it was above 5 µM.
On to `CC[C@H](C)[C@@H]1NC(=O)[C@@H]2CSSC[C@@H]3NC(=O)[C@H](C(C)C)NC(=O)[C@H](CC(C)C)NC(=O)[C@H](CC(N)=O)NC(=O)[C@@H]4CCCN4C(=O)[C@H](CCCNC(=N)N)NC(=O)[C@H](CSSC[C@H](NC(=O)[C@@H](N)CC(=O)O)C(=O)N[C@@H](CC(C)C)C(=O)NCC(=O)N[C@@H](Cc4ccccc4)C(=O)N[C@@H](CCSC)C(=O)N[C@@H](CCCNC(=N)N)C(=O)N[C@@H](CCCCN)C(=O)N2)NC(=O)[C@H](CSSC[C@@H](C(=O)N[C@@H](CCCCN)C(=O)N[C@@H](Cc2ccc(O)cc2)C(=O)N[C@H](C(=O)N[C@@H](CCC(=O)O)C(N)=O)C(C)C)NC(=O)[C@H](Cc2c[nH]c4ccccc24)NC(=O)[C@H](CCCCN)NC(=O)[C@H](Cc2cnc[nH]2)NC(=O)[C@H]([C@@H](C)O)NC(=O)[C@H](CCCNC(=N)N)NC(=O)[C@H](CO)NC3=O)NC(=O)[C@H](CCCCN)NC(=O)[C@H](CC(=O)O)NC(=O)[C@H](CC(N)=O)NC(=O)[C@H](CC(=O)O)NC(=O)[C@@H]2CCCN2C1=O` (H-DCLGFMRKCIPDNDKCCRPNLVCSRTHKWCKYVE-NH2; disulfide 2-17, 9-23, 16-30), for which the IC50 in test [1] is above 5000 nM; in test [2], above 5 µM.
With `CC[C@H](C)[C@@H]1NC(=O)[C@@H]2CSSC[C@@H]3NC(=O)[C@H](C(C)C)NC(=O)[C@H](CC(C)C)NC(=O)[C@H](CC(N)=O)NC(=O)[C@@H]4CCCN4C(=O)[C@H](CCCNC(=N)N)NC(=O)[C@H](CSSC[C@H](NC(=O)[C@@H](N)CC(=O)O)C(=O)N[C@@H](CC(C)C)C(=O)NCC(=O)N[C@@H](Cc4ccccc4)C(=O)N[C@@H](CCSC)C(=O)N[C@@H](CCCNC(=N)N)C(=O)N[C@@H](CCCCN)C(=O)N2)NC(=O)[C@H](CSSC[C@@H](C(=O)N[C@@H](CCCCN)C(=O)N[C@@H](Cc2ccc(O)cc2)C(=O)N[C@H](C(=O)N[C@@H](Cc2ccccc2)C(N)=O)C(C)C)NC(=O)[C@H](Cc2c[nH]c4ccccc24)NC(=O)[C@H](CCCCN)NC(=O)[C@H](Cc2cnc[nH]2)NC(=O)[C@H]([C@@H](C)O)NC(=O)[C@H](CCCNC(=N)N)NC(=O)[C@H](CCC(=O)O)NC3=O)NC(=O)[C@H](CCCCN)NC(=O)[C@H](CC(=O)O)NC(=O)[C@H](CC(N)=O)NC(=O)[C@H](CC(=O)O)NC(=O)[C@@H]2CCCN2C1=O` (H-DCLGFMRKCIPDNDKCCRPNLVCERTHKWCKYVF-NH2; disulfide 2-17, 9-23, 16-30), the results for the IC50 in test [1] and in test [2] were above 5000 nM and above 5 µM, respectively.
In the same order, the values of `CC[C@H](C)[C@@H]1NC(=O)[C@@H]2CSSC[C@@H]3NC(=O)[C@H](C(C)C)NC(=O)[C@H](CC(C)C)NC(=O)[C@H](CC(N)=O)NC(=O)[C@@H]4CCCN4C(=O)[C@H](CCCNC(=N)N)NC(=O)[C@H](CSSC[C@H](NC(=O)[C@@H](N)CC(=O)O)C(=O)N[C@@H](CC(C)C)C(=O)NCC(=O)N[C@@H](Cc4ccccc4)C(=O)N[C@@H](CCSC)C(=O)N[C@@H](CCCNC(=N)N)C(=O)N[C@@H](CCCCN)C(=O)N2)NC(=O)[C@H](CSSC[C@@H](C(=O)N[C@@H](CCCCN)C(=O)N[C@@H](Cc2ccc(O)cc2)C(=O)N[C@H](C(=O)N[C@@H](Cc2ccccc2)C(N)=O)C(C)C)NC(=O)[C@H](CCCNC(=N)N)NC(=O)[C@H](CCCCN)NC(=O)[C@H](Cc2cnc[nH]2)NC(=O)[C@H]([C@@H](C)O)NC(=O)[C@H](CCCNC(=N)N)NC(=O)[C@H](CO)NC3=O)NC(=O)[C@H](CCCCN)NC(=O)[C@H](CC(=O)O)NC(=O)[C@H](CC(N)=O)NC(=O)[C@H](CC(=O)O)NC(=O)[C@@H]2CCCN2C1=O` (H-DCLGFMRKCIPDNDKCCRPNLVCSRTHKRCKYVF-NH2; disulfide 2-17, 9-23, 16-30) are above 5000 nM and above 5 µM.
